In the assay the test system is A-431. The assay is described as follows: Antiproliferative activity against human A431 cells after 48 hrs by MTT assay. As to conditions: A-431, 48 h. Format: functional, cell-based. In short, it runs like this:
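Cells in complete medium seeded into 96-well plates, preincubated 24 h at 37 °C, 5% CO₂ before cytotoxicity assessment; absorbance read at 570 nm on plate reader.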

Each structure is given as a SMILES string.

A word on the IC50: it is the concentration needed to halve the response being measured.

Take `O=c1[nH]cc(F)c(=O)[nH]1` [FLUOROURACIL]: the concentration for half-maximal inhibition (IC50) came out at 18 nM.
